In ChEMBL document CHEMBL1949561, “Synthesis and triplex-forming ability of oligonucleotides bearing 1-substituted 1H-1,2,3-triazole nucleobases” (Bioorg Med Chem, 2011):

What was measured:
Format in all cases: nucleic-acid assay
[1] = test system: Nucleic Acid; experiment: Binding affinity to5'-GCTAAAAAGACAGAGAGATCG-3'/5'- CGATCTCTCTGTCTTTTTAGC-3' double stranded DNA assessed as melting temperature at 1.5 uM in sodium phosphate buffer at pH 7 by UV spectrophotometric analysis
How it was run: (§1)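 UV melting of triplexes between each modified TFO and the 21-bp duplex target, in 7 mM sodium phosphate buffer (pH 7.0), 140 mM KCl and 10 mM MgCl₂. Each oligonucleotide at 1.5 µM final. Absorbance followed at 260 nm from 5 °C to 85 °C, scanned at 0.5 °C/min, to give Tm.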

[2] = test system: Nucleic Acid; experiment: Binding affinity to 5'-GCTAAAAAGACAGAGAGATCG-3'/5'- CGATCTCTCTGTCTTTTTAGC-3' double stranded DNA assessed as change in melting temperature at 1.5 uM in sodium phosphate buffer at pH 7 by UV spectrophotometric analysis
[3] = test system: Nucleic Acid; experiment: Binding affinity to 5'-GCTAAAAAGAAAGAGAGATCG-3'/5'- CGATCTCTCTTTCTTTTTAGC-3' double stranded DNA assessed as melting temperature at 1.5 uM in sodium phosphate buffer at pH 7 by UV spectrophotometric analysis; how it was run: as §1
[4] = test system: Nucleic Acid; experiment: Binding affinity to 5'-GCTAAAAAGAGAGAGAGATCG-3'/5'- CGATCTCTCTCTCTTTTTAGC-3' double stranded DNA assessed as melting temperature at 1.5 uM in sodium phosphate buffer at pH 7 by UV spectrophotometric analysis; how it was run: as §1
[5] = test system: Nucleic Acid; experiment: Binding affinity to 5'-GCTAAAAAGATAGAGAGATCG-3'/5'- CGATCTCTCTATCTTTTTAGC-3' double stranded DNA assessed as melting temperature at 1.5 uM in sodium phosphate buffer at pH 7 by UV spectrophotometric analysis; how it was run: as §1
[6] = test system: Nucleic Acid; experiment: Binding affinity to 5'-GCTAAAAAGAGAGAGAGATCG-3'/5'- CGATCTCTCTCTCTTTTTAGC-3' double stranded DNA assessed as melting temperature at 1.9 uM in sodium cacodylate buffer at pH 6.8 by UV spectrophotometric analysis
How it was run: (§2)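 Each oligonucleotide at 1.9 µM final. Absorbance at 260 nm recorded from 5 °C to 85 °C at 0.5 °C/min; Tm taken from the melting profile.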

[7] = test system: Nucleic Acid; experiment: Binding affinity to 5'-GCTAAAAAGAAAGAGAGATCG-3'/5'- CGATCTCTCTTTCTTTTTAGC-3' double stranded DNA assessed as melting temperature at 1.9 uM in sodium cacodylate buffer at pH 6.8 by UV spectrophotometric analysis; how it was run: as §2
[8] = test system: Nucleic Acid; experiment: Binding affinity to 5'-GCTAAAAAGACAGAGAGATCG-3'/5'- CGATCTCTCTGTCTTTTTAGC-3' double stranded DNA assessed as melting temperature at 1.9 uM in sodium cacodylate buffer at pH 6.8 by UV spectrophotometric analysis; how it was run: as §2
[9] = test system: Nucleic Acid; experiment: Binding affinity to 5'-GCTAAAAAGATAGAGAGATCG-3'/5'- CGATCTCTCTATCTTTTTAGC-3' double stranded DNA assessed as melting temperature at 1.9 uM in sodium cacodylate buffer at pH 6.8 by UV spectrophotometric analysis; how it was run: as §2

Tm [1]: 24 °C
ΔTm [2]: 11 °C
Tm [3]: 12 °C
Tm [4]: 13 °C
Tm [5]: 13 °C
Tm [6]: 17 °C
Tm [7]: 18 °C
Tm [8]: 29 °C
Tm [9]: 18 °C
Structure (SMILES): Cc1cn([C@H]2C[C@H](OP(=O)(O)OC[C@H]3O[C@@H](n4cc(C)c(=O)[nH]c4=O)C[C@@H]3OP(=O)(O)OC[C@H]3O[C@@H](n4cc(C)c(N)nc4=O)C[C@@H]3OP(=O)(O)OC[C@H]3O[C@@H](n4cc(C)c(=O)[nH]c4=O)C[C@@H]3OP(=O)(O)OC[C@H]3O[C@@H](n4cc(C)c(N)nc4=O)C[C@@H]3OP(=O)(O)OC[C@H]3O[C@@H](n4cc(C)c(=O)[nH]c4=O)C[C@@H]3OP(=O)(O)OC[C@H]3O[C@@H](c4cn(-c5ccc(NC(N)=O)cc5)nn4)C[C@@H]3OP(=O)(O)OC[C@H]3O[C@@H](n4cc(C)c(=O)[nH]c4=O)C[C@@H]3OP(=O)(O)OC[C@H]3O[C@@H](n4cc(C)c(N)nc4=O)C[C@@H]3OP(=O)(O)OC[C@H]3O[C@@H](n4cc(C)c(=O)[nH]c4=O)C[C@@H]3OP(=O)(O)OC[C@H]3O[C@@H](n4cc(C)c(=O)[nH]c4=O)C[C@@H]3OP(=O)(O)OC[C@H]3O[C@@H](n4cc(C)c(=O)[nH]c4=O)C[C@@H]3OP(=O)(O)OC[C@H]3O[C@@H](n4cc(C)c(=O)[nH]c4=O)C[C@@H]3OP(=O)(O)OC[C@H]3O[C@@H](n4cc(C)c(=O)[nH]c4=O)C[C@@H]3O)[C@@H](COP(=O)(O)O[C@H]3C[C@H](n4cc(C)c(=O)[nH]c4=O)O[C@@H]3CO)O2)c(=O)nc1N
